# Experimental data pooled from the literature.
# Compare with care: the assays were run in different laboratories.
# EIF2AK4 S808G C-terminal kinase domain: eIF-2-alpha kinase GCN2, C-terminal kinase domain (EIF2AK4, Homo sapiens, UniProt Q9P2K8, S808G)
# EIF2AK4 S808G: eIF-2-alpha kinase GCN2 (EIF2AK4, Homo sapiens, UniProt Q9P2K8, S808G)
SMILES,target,test,conditions,remaining binding [%]
Cc1cnc(Nc2ccc(C(=O)N3CCC(N4CCCC4)CC3)cc2)nc1-c1cc2ccccc2s1,EIF2AK4 S808G C-terminal kinase domain,"binding, competition with immobilised ligand",1 µM,0
CN(C)c1nccc(-c2cnn3ncccc23)n1,EIF2AK4 S808G,binding,1 µM,100
CCN1CCN(Cc2ccc(C(=O)Nc3ccc(C)c(Oc4ccc5c(c4)CC(=O)N5)c3)cc2C(F)(F)F)CC1,EIF2AK4 S808G C-terminal kinase domain,"binding, competition with immobilised ligand",1 µM,100
CCCOc1ccc([C@@H]2[C@@H](C(=O)O)[C@H](c3ccc4c(c3)OCO4)CN2CC(=O)Nc2c(CC)cccc2CC)cc1,EIF2AK4 S808G C-terminal kinase domain,"cell-free assay, competition with immobilised ligand",1 µM,100
CN(c1nccc(-c2cnn3ncccc23)n1)C1CC1,EIF2AK4 S808G,binding,1 µM,69
O=C(c1ccc(Nc2nccc(-c3cc4ccccc4s3)n2)cc1)N1CCC(N2CCCC2)CC1,EIF2AK4 S808G C-terminal kinase domain,"binding, competition with immobilised ligand",1 µM,5.2
COc1ccnn2ncc(-c3ccnc(N(C)C)n3)c12,EIF2AK4 S808G,binding,1 µM,93
C=CC(=O)N1CCC(C(=O)NCC(=O)N2CCN(c3nc(-c4cnc(N)nc4C(F)F)nc(N4CCOCC4)n3)CC2)CC1,EIF2AK4 S808G C-terminal kinase domain,"binding, competition with immobilised ligand",1 µM,100
O=C(NS(=O)(=O)c1ccc(NCC2CCOCC2)c([N+](=O)[O-])c1)c1ccc(N2CCN(Cc3ccc(C(F)(F)F)cc3-c3ccc(Cl)cc3)CC2)cc1Oc1cnc2[nH]ccc2c1,EIF2AK4 S808G C-terminal kinase domain,"cell-free assay, competition with immobilised ligand",1 µM,85
N[C@@H]1CCN(c2nccc(-c3cnn4ncccc34)n2)C1,EIF2AK4 S808G,binding,1 µM,100
Nc1ncc2c(n1)-c1c([nH]c3ccc(C#CC4CC4)cc13)CCCC2,EIF2AK4 S808G C-terminal kinase domain,"binding, competition with immobilised ligand",1 µM,89
CNC(=O)[C@@H]1CC[C@@H](n2c(-c3ccc4cnccc4c3)nc3ccc(C(=O)NCc4cccc(C(N)=O)c4)cc32)C1,EIF2AK4 S808G C-terminal kinase domain,"binding, competition with immobilised ligand",1 µM,82
c1cncc(-c2cccc(Nc3nccc(NC4CCCCC4)n3)c2)c1,EIF2AK4 S808G C-terminal kinase domain,"binding, competition with immobilised ligand",10 µM,100
CCCCN(CCCC)C(=O)CN1C[C@@H](c2cc(OC)c3c(c2)OCO3)[C@H](C(=O)O)[C@H]1CC(C)(C)CCC,EIF2AK4 S808G C-terminal kinase domain,"cell-free assay, competition with immobilised ligand",1 µM,100
C[C@@H]1CCN(c2nccc(-c3cnn4ncccc34)n2)C1,EIF2AK4 S808G,binding,1 µM,78
CN1CCN(c2ccc(Nc3nccc(-c4cccc([N+](=O)[O-])c4)n3)cc2C(F)(F)F)CC1,EIF2AK4 S808G,binding,10 µM,0.2
CN(CCCC(F)(F)F)c1nccc(-c2cnn3ncccc23)n1,EIF2AK4 S808G,binding,1 µM,99
Cn1nc(C(F)(F)F)cc1-c1cnc(N2CCc3cc(S(=O)(=O)Nc4c(F)cc(Cl)cc4F)cc(N4CCCC4=O)c32)nc1,EIF2AK4 S808G C-terminal kinase domain,"cell-free assay, competition with immobilised ligand",1 µM,100
F[C@@H]1CCN(c2nccc(-c3cnn4ncccc34)n2)C1,EIF2AK4 S808G,binding,1 µM,63
O=S(=O)(NC1CCC(c2cc(F)ccc2F)(S(=O)(=O)c2ccc(Cl)cc2)CC1)C(F)(F)F (centres unmarked),EIF2AK4 S808G C-terminal kinase domain,"cell-free assay, competition with immobilised ligand",1 µM,100
O=C(c1ccc(Nc2ncc(Cl)c(-c3cc4ccccc4s3)n2)cc1)N1CCC(N2CCCC2)CC1,EIF2AK4 S808G C-terminal kinase domain,"binding, competition with immobilised ligand",1 µM,0
O=C(NCCCC1CCCCC1)c1ccc(CNC(=O)c2cnn(-c3ccccc3)c2C(F)(F)F)cc1,EIF2AK4 S808G C-terminal kinase domain,"cell-free assay, competition with immobilised ligand",0.1 µM,100
O=C(Nc1c[nH]nc1C(=O)NC1CCNCC1)c1cc(F)cc(F)c1,EIF2AK4 S808G C-terminal kinase domain,"binding, competition with immobilised ligand",1 µM,100
